High-throughput results as filed in PubChem.
This is a sample that favours compounds with a hit; in the whole collection about 4.3% have one here.
Beta2AR agonist – agonists of human beta-2 adrenergic receptor inducing internalization; 0.43% of 340,000 active; Am2.2-beta2AR cells, FAP receptor internalization, flow cytometry; P07550; response, % (concentration not given with the values);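 active = response above a set limit, near 3 SD of response in nonfluorescent compounds, cut at about 42% in these data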
MC4R barr agon – human MC4R agonism via beta-arrestin; P32245; U2OS MC4R beta-arrestin complementation, luminescence; percent of melanotan II response, DMSO zero; activation, % at 8.9 µM; 0.98% of 360,000 active;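 active = activation above a per-plate cutoff, the mean activation of sample wells on that plate plus 3 SD, cut at about 8% in these data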
HTR2A ag – activates the mouse 5-HT2A serotonin receptor; CHO-K1 mHTR2A beta-arrestin complementation, luminescence; percent of 30 µM serotonin response; activation, % at 7.6 µM; 0.66% of 360,000 active; AID 624169;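 active = activation above a run cutoff, the mean activation of all tested compounds plus 3 SD, cut at about 14% in these data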;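 also: 0% = plate median of compound wells and 100% = 30 µM serotonin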
Target sequence (P35363 whole entry, looked up): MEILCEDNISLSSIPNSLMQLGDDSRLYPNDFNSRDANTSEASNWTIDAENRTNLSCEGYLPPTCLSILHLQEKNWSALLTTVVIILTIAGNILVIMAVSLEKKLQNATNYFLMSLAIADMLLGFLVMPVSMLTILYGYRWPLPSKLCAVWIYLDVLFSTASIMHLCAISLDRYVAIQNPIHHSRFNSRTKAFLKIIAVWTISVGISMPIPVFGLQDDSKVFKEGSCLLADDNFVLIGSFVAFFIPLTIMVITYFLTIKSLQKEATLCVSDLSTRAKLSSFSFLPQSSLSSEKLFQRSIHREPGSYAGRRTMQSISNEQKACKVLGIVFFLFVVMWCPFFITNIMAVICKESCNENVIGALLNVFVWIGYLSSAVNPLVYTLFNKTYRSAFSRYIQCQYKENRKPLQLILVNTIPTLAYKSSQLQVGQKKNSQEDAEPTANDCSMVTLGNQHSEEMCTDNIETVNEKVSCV
MC4R antag cAMP – blocks human MC4R cAMP signaling. MC4R-expressing cells, MTII-stimulated cAMP, LANCE TR-FRET. inhibition, % at 6.5 µM. P32245. 0.48% of 360,000 active. AID 540295;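 active = inhibition above its plate's cutoff, the mean of tested wells on that plate plus 3 SD, cut at about 29% in these data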;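 also: 0% = Melanotan II alone and 100% = Melanotan II plus saturating MCL0020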
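Material: U2OS-MC4R stable cell line | Reagent: Melanotan II challenge after compound preincubation | Doses: One concentration, 6.5 µM nominal | Incubation: 30-min compound preincubation, 1-h Melanotan II challenge, 1-h detection, room temperature | Signal: TR-FRET cAMP assay | Replicates: One well per compound, no replicates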
TAAR1 agonist – agonists of human TAAR1. CHO RD-HGA16 TAAR1, Fluo-8 calcium fluorescence; vehicle wells 0%, saturating PEA agonist 100%. activation, % at 3 µM. 0.99% of 360,000 active. AID 624467;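 active = activation above the mean activation of all test compounds in the run plus 3 SD, cut at about 38% in these data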
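System: CHO RD-HGA16 cells carrying human TAAR1 plus Gα16; Incubation: 17-24 h seeding, 75 min 37 °C dye, 30 min RT; Measured by: Fluo-8 fluorescence, 5 s baseline then 140 s kinetic read; Control set: DMSO and PEA EC100; Replication: single well for each compound.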
TAAR1 antag – human TAAR1 antagonism. Q96RJ0. inhibition, % at 3 µM. 1.5% of 360,000 active. CHO RD-HGA16 TAAR1, Fluo-8 calcium fluorescence, antagonist;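 active = inhibition above a per-plate cutoff, the mean inhibition of test compounds on that plate plus 3 SD, cut at about 49% in these data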;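 also: 0% = DMSO plus EC80 beta-PEA response and 100% = DMSO alone without agonist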
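Assay system: CHO-derived RD-HGA16 cells stably expressing human TAAR1 plus Gα16. Timing: 140 s kinetic read after compound, 140 s after agonist. Technique: kinetic Fluo-8 calcium fluorescence measurement. Measure: % inhibition of agonist calcium response.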
TAAR1 ag confirm – confirmation of human TAAR1 agonists | 82% of 2,400 active | shares compounds with TAAR1 agonist | CHO RD-HGA16 TAAR1, Fluo-8 calcium fluorescence; scaled: DMSO 0%, maximal phenethylamine 100% | activation, % at 3 µM;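 active = activation above a cutoff set at the run's mean compound activation plus 3 SD, cut at about 39% in these data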
Ga16 ag counter – nonselective agonism, TAAR1 counter-screen. shares compounds with TAAR1 agonist. CHO-Ga16 parental, Fluo-8 calcium fluorescence; normalized to maximal ATP response, DMSO zero. activation, % at 3 µM. 50% of 2,400 active. AID 651787;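 active = activation above the run cutoff, the mean activation over all tested wells plus 3 SD, cut at about 12% in these data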;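 also: 0% = DMSO wells and 100% = maximal ATP response on the peak over basal ratio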
TAAR1 desensitize – TAAR1 response desensitization, agonist counter-screen. CHO RD-HGA16 hTAAR1, Fluo-8 calcium, beta-PEA response inhibition. 46% of 2,400 active. shares compounds with TAAR1 agonist. inhibition, % at 3 µM;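 active = inhibition above the run cutoff, the mean inhibition of all test compounds plus 3 SD, cut at about 49% in these data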;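 also: beta-PEA stimulus applied at its EC80; loss of beta-PEA calcium signal after compound pretreatment read as receptor desensitization; 0% = DMSO with beta-PEA at EC80 and 100% = DMSO alone without agonist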
Ga16 antag count – nonselective Ga16 antagonist in TAAR1 agonist counter-screen; shares compounds with TAAR1 agonist; CHO-Ga16 ATP-induced calcium, Fluo-8 fluorescence; inhibition, % at 3 µM; 39% of 2,400 active; AID 651952;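 active = inhibition above the plate's mean compound inhibition plus 3 SD, computed per plate, cut at about 22% in these data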;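 also: 0% = EC80 ATP with DMSO and 100% = DMSO wells without ATP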
Active calls of the source: *; x = no result shown.

SMILES	Beta2AR agonist	MC4R barr agon	HTR2A ag	MC4R antag cAMP	TAAR1 agonist	TAAR1 antag	TAAR1 ag confirm	Ga16 ag counter	TAAR1 desensitize	Ga16 antag count
COc1ccc2cc(C(c3nnnn3C3CCCC3)N3CCc4ccccc4C3)c(=O)[nH]c2c1 (configuration not stated)	2.9	-1.3	-1.9	1.5	45.7*	-1.6	38.7*	2.8	3.3	13.1
CC(OC(=O)c1ccccc1Nc1ccc(SC(F)F)cc1)C(N)=O (configuration not stated)	-4.9	-1.1	-2.2	-4.7	10.7	31.0	x	x	x	x
FC(F)(F)c1cccc(CN2CCCCCC2)c1	1.1	-1.1	-1.0	0.9	18.3	1.1	x	x	x	x
O=C(Cn1nnc(N2CCCCC2)n1)NN=Cc1ccccc1O	x	x	x	x	48.8*	-12.4	63.9*	1.9	10.8	1.2
O=C(COC(=O)c1cc2ccccc2cc1O)Nc1cccnc1Cl	0.1	3.7	1.6	8.7	48.1*	31.0	20.9	10.6	28.5	17.6
CCCNC(=O)C1(C)CCCN(C(=O)c2cccc(C(F)(F)F)c2)C1 (configuration not stated)	x	0.1	5.1	1.8	3.2	-15.1	x	x	x	x
CC(C)NC(=O)c1ccc2c(c1)N(CC(=O)N1CCCCC1)C(=O)C(C)(C)O2	0.7	-0.9	-3.9	10.7	2.5	4.4	x	x	x	x
Cc1ccccc1NC(=O)C(C)Sc1nnc(-c2ccncc2)n1CC1CCCO1 (configuration not stated)	-1.8	0.6	4.1	9.1	0.8	-14.7	x	x	x	x
CC(=Nc1ccc(Cl)cc1N)c1c(O)cc(C)oc1=O	x	x	x	x	-2.1	6.1	x	x	x	x
CC1(c2ccc(Cl)cc2)NC(=O)N(CC(=O)Nc2ccc3c(c2)OCO3)C1=O (configuration not stated)	x	0.7	-2.0	8.9	58.9*	35.8	76.5*	23.7*	54.2*	24.0*
CC1CN(c2nc3ccccc3nc2NS(=O)(=O)c2ccccc2)CC(C)O1 (configuration not stated)	-0.3	-0.8	0.1	2.8	2.0	-1.6	x	x	x	x
CC(=O)n1cc([C@H]2C=C(C(N)=O)O[C@@H](OCc3ccc(CO)cc3)C2)c2ccccc21	-3.9	-1.1	1.1	11.9	77.9*	81.0*	74.3*	34.3*	66.0*	39.3*
CCCCc1c(-c2ccccc2OC)ncn1C1CCCCC1	x	x	x	x	1.2	-25.8	x	x	x	x
O=C(COC(=O)Cc1ccsc1)Nc1ccccc1Cl	-4.9	0.4	-1.5	-2.6	-0.8	-6.5	x	x	x	x
Cc1cc(C(=O)Nc2cccc(O)c2)c(C)o1	-0.6	-1.5	-0.9	13.5	49.6*	0.0	50.1*	16.6*	3.2	4.8
OCCCNCc1ccc(N(c2ccccc2)c2ccccc2)cc1	10.4	2.9	-4.1	-4.5	45.4*	-3.1	72.8*	24.7*	27.1	16.2
COc1ccc(CN2CC(C(=O)NCCCN3CCN(Cc4ccccc4)CC3)CC2=O)cc1 (configuration not stated)	1.3	-0.9	-3.2	9.5	x	x	x	x	x	x
COC(=O)C(NC(=O)c1ccccc1C)(Nc1ncc(S(=O)(=O)c2ccc([N+](=O)[O-])cc2)s1)C(F)(F)F (configuration not stated)	-1.6	-2.3	-8.8	-1.0	70.2*	30.3	54.8*	25.7*	51.5*	22.5*
O=C1C=C(c2ccccc2)C(=O)N1Nc1ccccc1	-4.8	0.5	-1.8	4.6	51.3*	15.9	70.2*	47.6*	43.4	35.3*
CN(/N=C/c1ccc(-c2ccc([N+](=O)[O-])cc2)o1)c1ccccc1	-395.9	-0.8	2.8	6.2	66.1*	67.8*	44.2*	71.1*	63.5*	73.7*
O=C(NCCc1ccccc1Cl)[C@@H]1CCCN1C(=O)[C@@H](NC(=O)N1CCOCC1)C1CCCCC1	x	x	x	x	57.2*	34.7	74.4*	2.3	80.2*	5.7
NC(=O)COC(=O)c1ccccc1Nc1ccc(SC(F)F)cc1	1.9	-1.4	4.9	-5.9	43.2*	38.3	6.0	9.4	16.1	16.2
Cc1ccccc1C(=O)NNC(=S)NC(=O)c1ccc(Cl)cc1Cl	3.6	-4.4	-0.4	-1.2	181.3*	108.9*	132.4*	103.1*	104.1*	80.7*
CN1C(C(=O)NCCc2cccs2)CC2Cn3c(nc4cc(Cl)c(Cl)cc43)C21 (configuration not stated)	-6.9	0.6	-6.8	5.0	68.6*	8.1	82.8*	5.5	46.7	14.7
Cc1ccccc1-c1cnc2c(c1)C(=O)N([C@@H](C)CO)C[C@@H](C)[C@H](CN(C)Cc1ccccc1F)O2	x	2.3	-2.3	17.8	-1.5	-13.6	x	x	x	x
SMILES	Beta2AR agonist	MC4R barr agon	HTR2A ag	MC4R antag cAMP	TAAR1 agonist	TAAR1 antag	TAAR1 ag confirm	Ga16 ag counter	TAAR1 desensitize	Ga16 antag count
Cc1cc(NC(=O)c2ccccc2)n(-c2nc3ccccc3[nH]2)n1	-8.3	-0.1	-0.2	-18.2	3.4	13.7	x	x	x	x
CCc1nc2ccc(C(=O)NCc3ccccc3OC)cn2c1N(C)Cc1ccc(N(C)C)cc1	x	-1.3	-7.7	-0.3	-2.2	17.1	x	x	x	x
COc1ccc(S(=O)(=O)N2CCCC2CNC(=O)C(=O)NC2CCCC2)cc1 (configuration not stated)	x	0.1	-4.1	3.5	0.8	-14.1	x	x	x	x
CCCNC(=O)C1(C)CCCN(Cc2ccc(C(F)(F)F)cc2)C1 (configuration not stated)	x	0.1	-2.8	1.7	-1.8	-7.4	x	x	x	x
Cn1c(=O)oc2cc(S(=O)(=O)CCC(=O)NCCc3ccccc3)ccc21	-4.7	-2.8	-0.6	1.9	70.5*	16.1	29.8	0.5	14.5	7.3
Cc1ccc(N2C(=O)c3ccc(C(=O)N4CCN(Cc5ccccc5)CC4)cc3C2=O)cc1	-1.3	0.6	-0.9	0.7	86.7*	80.7*	93.9*	49.2*	96.5*	73.9*
FC(F)Sc1ccc(NC(=S)NC2CCCCC2)cc1	0.9	-0.2	-4.7	3.0	11.4	14.0	x	x	x	x
CCCCN(C)c1c(C)nc2ccc(C(=O)Nc3ccc(OC)c(OC)c3)cn12	x	0.1	-1.3	1.7	62.5*	16.4	85.2*	47.9*	22.9	10.2
